Data reported in ChEMBL document CHEMBL3734738, “A structure-activity relationship of non-peptide macrocyclic histone deacetylase inhibitors and their anti-proliferative and anti-inflammatory activities” (Bioorg Med Chem, 2015).

Experiments:
MCF7 = assay: Cytotoxicity against human MCF7 cells after 72 hrs by MTS assay; assay type: functional, cell-based; conditions: Homo sapiens, MCF7, 72 h; read-out: IC50
Outline: (§1)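 Cells kept in DMEM with 10% FBS and 1% penicillin-streptomycin, seeded in 96-well plates for 24 h, then exposed to a range of drug concentrations for 72 h at 0.1% DMSO; viability read by MTS assay per manufacturer's protocol.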

Histone deacetylase 1 = Histone deacetylase 1 (Homo sapiens, UniProt Q13547); assay: Inhibition of recombinant HDAC1 (unknown origin) expressed in Escherichia coli BL21(DE3) after 60 mins using trichostatin A by label-free mass spectrometry-based SAMDI assay
A549 = assay: Cytotoxicity against human A549 cells after 72 hrs by MTS assay; assay type: functional, cell-based; conditions: Homo sapiens, A549, 72 h; read-out: IC50; outline: as §1
[1] = Selectivity ratio of IC50 for African green monkey Vero cells to IC50 for human MCF7 cells; assay type: ADME, cell-based; conditions: Vero cells and MCF7 cells, read-out: Ratio IC50
Outline: (§2)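 Cell viability (MTS) was measured in A549, MCF-7 and Vero cells kept in DMEM with 10% FBS and 1% penicillin-streptomycin. Cells were plated 24 h before drug, then exposed to a range of concentrations for 72 h, with DMSO held at 0.1%. The ratio divides the Vero IC50 by the IC50 for the tumour line, both from this assay.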

Vero = assay: Cytotoxicity against African green monkey Vero cells after 72 hrs by MTS assay; assay type: cell-based; conditions: Chlorocebus sabaeus; outline: as §1
[2] = Selectivity ratio of IC50 for African green monkey Vero cells to IC50 for human A549 cells; assay type: ADME, cell-based; conditions: Vero cells and A549 cells, read-out: Ratio IC50; outline: as §2
[3] = target: T1, Protein deacetylase HDAC6 (Homo sapiens, UniProt Q9UBN7); assay: Inhibition of recombinant HDAC6 (unknown origin) expressed in Escherichia coli BL21(DE3) after 60 mins using trichostatin A by label-free mass spectrometry-based SAMDI assay
T1 sequence (Q9UBN7 whole entry): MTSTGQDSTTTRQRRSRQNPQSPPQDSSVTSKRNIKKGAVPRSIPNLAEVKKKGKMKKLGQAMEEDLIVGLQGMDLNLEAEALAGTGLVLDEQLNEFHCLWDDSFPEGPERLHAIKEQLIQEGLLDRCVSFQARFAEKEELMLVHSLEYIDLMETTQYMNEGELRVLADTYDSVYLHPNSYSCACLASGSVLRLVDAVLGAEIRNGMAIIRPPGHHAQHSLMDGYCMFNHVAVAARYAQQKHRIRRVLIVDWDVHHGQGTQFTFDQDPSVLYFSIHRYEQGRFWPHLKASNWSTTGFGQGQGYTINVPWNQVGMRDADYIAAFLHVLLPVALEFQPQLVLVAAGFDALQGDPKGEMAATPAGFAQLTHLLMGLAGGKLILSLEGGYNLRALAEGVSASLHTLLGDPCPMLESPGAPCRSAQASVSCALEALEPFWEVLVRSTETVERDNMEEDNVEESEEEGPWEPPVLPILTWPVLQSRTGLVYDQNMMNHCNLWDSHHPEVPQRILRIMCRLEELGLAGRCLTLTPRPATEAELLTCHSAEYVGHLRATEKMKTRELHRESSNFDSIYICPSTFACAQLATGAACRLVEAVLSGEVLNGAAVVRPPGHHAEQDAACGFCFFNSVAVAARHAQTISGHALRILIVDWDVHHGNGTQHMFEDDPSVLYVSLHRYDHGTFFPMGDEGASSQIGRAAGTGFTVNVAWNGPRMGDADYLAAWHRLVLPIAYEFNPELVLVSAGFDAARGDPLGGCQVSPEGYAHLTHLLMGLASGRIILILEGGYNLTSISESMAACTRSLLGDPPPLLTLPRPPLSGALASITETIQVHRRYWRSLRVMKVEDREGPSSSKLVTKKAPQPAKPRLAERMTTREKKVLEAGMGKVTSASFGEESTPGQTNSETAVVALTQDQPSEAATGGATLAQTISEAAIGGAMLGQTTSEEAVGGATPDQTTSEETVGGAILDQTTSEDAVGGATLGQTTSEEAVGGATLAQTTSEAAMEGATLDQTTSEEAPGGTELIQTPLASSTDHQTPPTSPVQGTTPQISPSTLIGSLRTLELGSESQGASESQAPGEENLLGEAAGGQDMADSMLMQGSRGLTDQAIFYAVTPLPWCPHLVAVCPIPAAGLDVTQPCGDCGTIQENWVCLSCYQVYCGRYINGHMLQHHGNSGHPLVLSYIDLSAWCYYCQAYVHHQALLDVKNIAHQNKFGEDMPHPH

Histone deacetylase 8 = target: T2, Histone deacetylase 8 (Homo sapiens, UniProt Q9BY41); assay: Inhibition of recombinant HDAC8 (unknown origin) expressed in Escherichia coli BL21(DE3) after 60 mins using trichostatin A by label-free mass spectrometry-based SAMDI assay
T2 sequence (Q9BY41 whole entry): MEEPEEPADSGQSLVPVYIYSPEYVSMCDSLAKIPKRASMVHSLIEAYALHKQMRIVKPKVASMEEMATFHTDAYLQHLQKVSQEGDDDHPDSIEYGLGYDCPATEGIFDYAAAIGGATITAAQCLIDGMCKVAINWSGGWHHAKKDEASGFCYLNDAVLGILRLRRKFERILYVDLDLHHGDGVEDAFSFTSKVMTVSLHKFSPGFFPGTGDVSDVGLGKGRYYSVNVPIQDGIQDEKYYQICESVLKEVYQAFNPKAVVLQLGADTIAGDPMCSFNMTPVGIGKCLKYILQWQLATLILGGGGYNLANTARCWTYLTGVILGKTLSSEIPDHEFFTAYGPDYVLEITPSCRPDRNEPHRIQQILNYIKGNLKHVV

Histone deacetylase 1, sequence (Q13547 whole entry): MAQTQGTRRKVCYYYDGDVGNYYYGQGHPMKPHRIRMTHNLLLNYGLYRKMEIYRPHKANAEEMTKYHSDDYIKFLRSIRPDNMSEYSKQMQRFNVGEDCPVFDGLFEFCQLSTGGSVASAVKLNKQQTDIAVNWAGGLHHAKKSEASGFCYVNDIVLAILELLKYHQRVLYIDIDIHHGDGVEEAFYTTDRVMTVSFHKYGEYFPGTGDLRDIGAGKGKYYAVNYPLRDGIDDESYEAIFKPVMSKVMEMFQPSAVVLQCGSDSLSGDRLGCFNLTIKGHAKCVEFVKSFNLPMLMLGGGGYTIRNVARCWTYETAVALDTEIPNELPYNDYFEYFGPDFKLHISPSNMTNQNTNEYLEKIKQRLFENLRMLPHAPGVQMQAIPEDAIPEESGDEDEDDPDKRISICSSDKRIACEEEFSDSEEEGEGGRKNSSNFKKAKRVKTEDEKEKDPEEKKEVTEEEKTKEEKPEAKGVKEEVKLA

Structure (SMILES): CC[C@H]1OC(=O)[C@H](C)C(=O)[C@H](C)[C@@H](O[C@@H]2O[C@H](C)C[C@H](N(C)Cc3cccc(-c4cn(CCCCCCC(=O)NO)nn4)c3)[C@H]2O)[C@@](C)(OC)C[C@@H](C)C2=NCCN3C(=O)O[C@@]1(C)[C@H]3[C@H]2C
- IC50 (MCF7): 860 nM
- IC50 (Histone deacetylase 1): 54.5 nM
- IC50 (A549): 7480 nM
- selectivity ratio [1]: 23
- IC50 (Vero): > 20000 nM
- selectivity ratio [2]: 2.7
- IC50 [3]: 3.76 nM
- IC50 (Histone deacetylase 8): 310 nM
